Bioassay records deposited in PubChem by PCMD.
Shown are actives, neighbours in structure and some others; about 1% of the full set was active somewhere.
Yeast growth tox: Compounds toxic to wild-type S. cerevisiae growth | growth inhibition, % at 25 µM (by protocol) | hit rate 0.3% among 30,000 | A595 turbidity, 16 h;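 active = mutant and wild-type yeast strains alike exhibit over 30% growth inhibition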
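Incubation: 16 h growth with compound, 30 °C; Material: S. cerevisiae wild-type or eIF2Bepsilon-R284H mutant strain; Signal: turbidity measured as absorbance at 595 nm; Medium: YPD yeast growth medium; Measure: growth inhibition (%) versus cell controls and blanks; Doses: 25 µM single dose.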
Yeast eIF2B: modulators of yeast eIF2B activity; hit rate 0.91% among 27,000; AID 688; inhibition, % at 25 µM (by protocol); S. cerevisiae eIF2B-epsilon R284H, GCN4-lacZ luminescence;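 active = mutant luminescence inhibited past about 50% while wild type luminescence and mutant growth stay under set limits, limit read from the data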
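Assay system: yeast eIF2B-epsilon R284H mutant carrying GCN4–beta-galactosidase fusion / Buffer or medium: YPD / Incubation: 16 h growth with compound at 30 °C, 90 min Beta-Glo step / Detection: Beta-Glo luminescence after Z-buffer lysis, growth by 595 nm absorbance / Read-out: % inhibition of reporter signal and growth versus controls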
Numbers stand for hits; i = inactive; nt = no result given.

SMILES | Yeast growth tox | Yeast eIF2B
O=C(NC1CCCCC1)c1ccc(S(=O)(=O)N2CCCC2)cc1 | 35 | i
CC(=O)Nc1ccc(C(=O)NC2CCCC2)cc1 | i | 51
COc1cc(/C=N/n2cnnc2)ccc1OCc1ccc(C)cc1 | i | i
Cc1ccc(OCCCC(=O)Nc2ccc(S(=O)(=O)Nc3cc(C)on3)cc2)cc1 | i | 53
CC1(C)SCC2C(=O)N3C(CSC3(C)C)C(=O)N21 (configuration not stated) | i | i
CCS(=O)(=O)N1CCC(C(=O)NCc2ccc(F)cc2Cl)CC1 | i | i
CCSc1nnc(NC(=O)c2csc3c2CCCC3)s1 | nt | i
Cc1ccc(NC(=O)CSc2n[nH]c(-c3ccncc3)n2)cc1C | i | i
CN(C)c1ccc(C(=O)C(O)c2ccc(C(C)(C)C)cc2)cc1 (configuration not stated) | i | i
CC(C)C(=O)Nc1ccc(C(=O)c2ccccc2)cc1 | nt | i
COc1ccc(C2NC(=O)NC(C)=C2C(C)=O)cc1 (configuration not stated) | i | 52
O=C1CC(O)(C(F)F)Oc2ccc3ccccc3c21 (configuration not stated) | i | 53
CCCCCOC(=O)Cn1c(SCC(=O)Nc2ccccc2)nc2c1c(=O)[nH]c(=O)n2C | i | 60
CCOC(=O)CN(C(=O)Cn1nnc(-c2ccc(OC)cc2)n1)C(C(=O)NC1CCCC1)c1ccc(F)cc1 (configuration not stated) | i | i
CC(Oc1ccc(C(=O)NC2CCCCC2)cc1)C(=O)O (configuration not stated) | i | nt
COc1cc2ccccc2cc1C(=O)Nc1cccnc1 | i | i
Cc1ccc(Oc2ccc(OCC(=O)OC3CCS(=O)(=O)C3)cc2)cc1 (configuration not stated) | nt | i
Cc1cc(C)c(S(=O)(=O)N2CCC(C(=O)NCc3ccc(Cl)cc3Cl)CC2)c(C)c1 | 82 | nt
CCOC(=O)N1CCN(C(=O)CC(C(=O)N2CCc3ccccc32)n2ccnc2)CC1 (configuration not stated) | i | i
Cc1c(C(=O)Nc2ccc3c(c2)OCO3)sc2ncn(CC(=O)N3CC(C)CC(C)C3)c(=O)c12 (configuration not stated) | i | nt
O=C(O)CCC(=O)N1CCN(c2cccc(Cl)c2)CC1 | i | i
C=CCOc1ccc(C2NC(=O)NC(C)=C2C(=O)OC)cc1 (configuration not stated) | i | i
Cc1[nH]n(-c2ccc([N+](=O)[O-])cc2)c(=O)c1N=Nc1nc2ccccc2s1 | i | i
